Source: PubChem BioAssay (SRMLSC)
In the library only some 2.6% were active in any assay of this set; here they are far more common.
RAM inhibit: inhibitors of the yeast RAM network; actives 1.8% (n = 190,000); inhibition, % at 50 µM; S. cerevisiae dse1pr::URA3 reporter, 5-FOA growth OD615, 2 d; analog-sensitive cbk1-as2 kinase mutant strain;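 active means inhibition above a set limit, 3 SD over mean compound inhibition, cut at about 8.4% in these data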;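 further: 0% = DMSO-only wells with no growth and 100% = 10 µM 1-NA-PP1 full growth; inhibition rescues growth on 5-FOA so higher OD means more RAM inhibition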
Yeast growth inh: chemicals that inhibit yeast BB579 growth in restrictive medium (lifespan-shortening candidates); S. cerevisiae BB579 growth, OD615, 48 h; inhibition, % at 10 µM; actives 0.51% (n = 140,000);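 active means inhibition above a set limit, 3 SD over the mean compound inhibition, cut at about 44% in these data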
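System: Saccharomyces cerevisiae DeaD strain BB579, replicative lifespan model yeast | Buffer or medium: Restrictive glucose-based CSMM-D medium | Times: 4 h preincubation and 48 h exposure at 30 °C | Detection: OD615 turbidity measurement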
Yeast life ext: extends the lifespan of yeast | AID 775 | S. cerevisiae growth with nicotinamide, OD615; deaD strain in restrictive glucose medium | actives 0.68% (n = 130,000) | inhibition of the nicotinamide effect, % at 10 µM;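 active means inhibition above a set limit, placed 3 SD over the median of all compounds, cut at about 26% in these data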;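 further: 0% = nicotinamide-treated wells and 100% = cells grown without nicotinamide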
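assay system = DeaD-strain S. cerevisiae | buffer or medium = restrictive glucose medium | reagent = 1.5 mM nicotinamide | compound = 10 µM single point, 0.25% DMSO | incubation = 48 h compound exposure at 30 °C, humidified | signal = OD615 measurement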
* = called active by the depositor; nt = not tested or not shown.

SMILES	RAM inhibit	Yeast growth inh	Yeast life ext
Cc1ccc(NC(=O)C2CCCN(C(=O)c3ccc(Cl)cc3)C2)cc1S(=O)(=O)N1CCOCC1 (stereo unspecified)	2	nt	nt
Cc1cc2ccccc2n1CCNC(=O)C(C)Oc1ccccc1 (stereo unspecified)	8.7*	-22	-12
CC(C)Nc1nnc(SC(C)C(=O)Nc2ccc(Cl)cn2)s1 (stereo unspecified)	3	nt	nt
CC(=O)N1CCN(CCN=CC2=C(O)CC(c3cccs3)CC2=O)CC1 (stereo unspecified)	-1	-15	36*
CC(/C=C1\SC(=O)N(CCCC(=O)O)C1=O)=C\c1ccccc1	1	-18	29*
Cc1cc(C)nc(N(C#N)CCOc2ccccc2)n1	-1	-7	-18
O=C(O)/C=C/c1cn(Cc2ccccc2)nc1-c1ccccc1	-1	-43	-14
COC(=O)Cc1ccc(NC(=S)NCc2ccccc2OC)cc1	0	nt	nt
COc1ccc(Nc2nnc(SCC(=O)Nc3ccc4[nH]c(=O)[nH]c4c3)s2)cc1	10*	nt	nt
Cc1ccc(C(=O)c2ccccc2C(=O)OCC(=O)Nc2cccc([N+](=O)[O-])c2)cc1	6	-28	-4
O=C(N/N=C/c1ccc([N+](=O)[O-])o1)C1CC1	0	nt	nt
c1cnc2c(c1)ccc1cccnc12	0	99*	-9
COc1ccc(C)cc1NC(=O)CNc1ccc(C(C)=O)cc1	3	-26	-7
O=C(CSc1nnc(-c2ccccc2)n1Cc1ccco1)Nc1ccc2c(c1)OCCO2	6	-25	-23
CCN(Cc1ccncc1)C(=O)c1ccccc1NS(=O)(=O)c1ccc(F)cc1	1	nt	nt
CCOC(=O)c1cccc(COC(=O)c2cccc(-c3nnc(-c4ccccc4)o3)c2)c1	8.9*	-14	0
CS(=O)(=O)c1nc(-c2ccccc2)cc(C(F)(F)F)n1	-2	-36	75*
COc1cccc(N2C(=O)c3ccncc3C2=O)c1	1	-84	4
COc1ccc(NC(=O)c2nc3nccc(C)n3n2)cn1	-1	-18	-5
CCSc1ccccc1C(=O)n1nnc2ccccc21	0	-50	60*
CCOCC(=O)Nc1nc2ccc(C)cc2s1	-1	-7	-2
O=C(O)CCC(=O)Nc1ccccc1Oc1ccccc1	-1	nt	nt
O=C(c1cc(COc2ccc(F)cc2F)on1)N1CCCC(c2ccccc2)C1 (stereo unspecified)	6	nt	nt
COc1ccc(NC2=Nc3ccccc3N3C2=Nc2c(c(C)nn2-c2ccc(C)cc2)C3c2cccnc2)cc1 (stereo unspecified)	4	-48	-17
O=C(NCc1ccccc1)c1cccc(COc2ccc(Cl)cc2)c1	4	7	-12
SMILES	RAM inhibit	Yeast growth inh	Yeast life ext
COC(=O)c1ccccc1NC(=O)C(C)c1ccc([N+](=O)[O-])cc1 (stereo unspecified)	2	nt	nt
O=C(CCC1CCCC1)N1CCC(N2CCCCCC2)CC1	1	-47	-2
CCOC(=O)CSC1=NC(=O)/C(=C/c2ccc(OC)cc2)S1	1	-5	57*
COc1ccc(S(=O)(=O)NCCOc2cccc3cccnc23)cc1OC	0	nt	nt
Clc1cccc(CSc2nnc(-c3sccc3-n3cccc3)o2)c1	8.9*	-13	-9
O=C1c2ccccc2C(=O)N1c1ncc(Cc2ccc(Cl)cc2)s1	5	-2	47*
Cc1cccc(Nc2nnc(SCC(=O)Nc3ccccc3[N+](=O)[O-])s2)c1	5	-32	-3
CCOC(=O)c1c(C)n(OC)c2ccc3c(no[n+]3[O-])c12	4	-30	-3
O=C(CCN1C(=O)S/C(=C\c2ccccc2)C1=O)Nc1ccc(S(=O)(=O)Nc2nccs2)cc1	3	-15	-9
CC(/C=C/c1ccccc1)=N\NC(=O)Cn1nc(C)cc1C	0	-2	3
O=C(CSc1nc2ccccc2s1)Nc1ccc(Cl)c(S(=O)(=O)N2CCOCC2)c1	9.9*	-51	3
CN1CCN(Cc2c(O)ccc3occ(C(=O)c4ccccc4)c23)CC1	-1	-60	2
Cc1cc(NC(=O)COC(=O)CCNS(=O)(=O)c2c(Cl)cccc2Cl)no1	1	nt	nt
COc1ccc(C2C(C(=O)NCc3ccccn3)CCC(=O)N2c2cc(OC)c(OC)c(OC)c2)cc1 (stereo unspecified)	-1	nt	nt
O=C1CC(N2CCN(c3nc4ccccc4s3)CC2)C(=O)N1Cc1cccs1 (stereo unspecified)	0	98*	-26
Cc1cc(C)nc(NS(=O)(=O)c2ccc(NC(=O)CN3C(=O)S/C(=C\c4ccccc4)C3=O)cc2)n1	9.9*	-18	0
CC(C)(C)NC(=O)c1cccc(NC(=O)CSc2ccc(Cl)cc2)c1	5	-51	0
CC1=C(C)CC(C(=O)c2ccc(C)cc2)C(C(=O)O)C1 (stereo unspecified)	-1	-10	30*
Cc1cc(Oc2ccc(C)c(Cl)c2)nc(SCC(=O)c2ccccc2)n1	9.1*	-32	5
